Results taken from ChEMBL document CHEMBL1125249, “Structure-affinity relationships of 12-sulfonyl derivatives of 5,8,8a,9,10,11,12,12a,13,13a-decahydro-6H-isoquino[2,1-g][1 ,6] naphthyridines at alpha-adrenoceptors” (J Med Chem, 1991).

Experiments:
[1] = molecular target: T1, Adrenergic receptor alpha-2 (Rattus norvegicus, UniProt P22086+P19328+P22909); assay: Binding affinity to alpha-2 adrenergic receptor determined by measurement of [3H]yohimbine displacement from rat cortical membrane
T1 sequence (P22086 whole entry): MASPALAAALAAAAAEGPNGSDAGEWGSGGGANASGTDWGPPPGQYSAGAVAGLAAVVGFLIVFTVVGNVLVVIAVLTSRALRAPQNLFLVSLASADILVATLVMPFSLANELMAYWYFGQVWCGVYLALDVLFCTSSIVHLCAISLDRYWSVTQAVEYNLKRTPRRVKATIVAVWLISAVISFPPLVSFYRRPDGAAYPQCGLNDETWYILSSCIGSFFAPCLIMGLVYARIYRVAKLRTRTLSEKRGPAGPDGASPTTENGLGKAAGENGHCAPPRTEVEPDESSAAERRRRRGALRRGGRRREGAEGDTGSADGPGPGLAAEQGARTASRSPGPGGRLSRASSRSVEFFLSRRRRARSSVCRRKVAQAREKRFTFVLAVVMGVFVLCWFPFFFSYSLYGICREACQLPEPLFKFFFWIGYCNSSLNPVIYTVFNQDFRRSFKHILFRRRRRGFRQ
T1 sequence (P19328 whole entry): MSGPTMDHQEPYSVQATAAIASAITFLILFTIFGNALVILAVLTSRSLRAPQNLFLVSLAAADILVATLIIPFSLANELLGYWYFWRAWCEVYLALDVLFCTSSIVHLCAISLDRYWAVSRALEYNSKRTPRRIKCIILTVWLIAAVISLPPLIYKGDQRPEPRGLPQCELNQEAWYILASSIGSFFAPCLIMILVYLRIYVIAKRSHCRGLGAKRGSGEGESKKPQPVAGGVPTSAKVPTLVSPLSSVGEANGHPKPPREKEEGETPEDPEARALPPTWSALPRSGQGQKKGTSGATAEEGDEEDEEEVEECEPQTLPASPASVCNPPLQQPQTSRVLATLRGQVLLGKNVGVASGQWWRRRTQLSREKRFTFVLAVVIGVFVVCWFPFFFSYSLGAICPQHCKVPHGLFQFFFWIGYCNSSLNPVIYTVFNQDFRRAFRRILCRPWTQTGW
T1 sequence (P22909 whole entry): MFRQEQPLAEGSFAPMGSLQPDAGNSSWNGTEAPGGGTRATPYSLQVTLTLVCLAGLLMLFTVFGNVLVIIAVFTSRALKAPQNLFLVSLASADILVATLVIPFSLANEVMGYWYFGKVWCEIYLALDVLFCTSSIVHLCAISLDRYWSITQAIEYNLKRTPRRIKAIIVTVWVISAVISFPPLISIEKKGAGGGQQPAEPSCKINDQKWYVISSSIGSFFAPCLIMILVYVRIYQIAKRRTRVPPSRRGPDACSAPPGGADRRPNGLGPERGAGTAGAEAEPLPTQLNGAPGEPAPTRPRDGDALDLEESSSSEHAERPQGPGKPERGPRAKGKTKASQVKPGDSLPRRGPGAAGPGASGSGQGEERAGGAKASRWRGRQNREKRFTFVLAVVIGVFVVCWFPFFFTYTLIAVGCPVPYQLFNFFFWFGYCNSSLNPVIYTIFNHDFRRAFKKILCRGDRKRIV

[2] = molecular target: T2, Adrenergic receptor alpha-1 (Rattus norvegicus, UniProt P15823+P23944+P43140); assay: Binding affinity to alpha-1 adrenergic receptor determined by measurement of [3H]prazosin displacement from rat cortical membrane
T2 sequence (P15823 whole entry): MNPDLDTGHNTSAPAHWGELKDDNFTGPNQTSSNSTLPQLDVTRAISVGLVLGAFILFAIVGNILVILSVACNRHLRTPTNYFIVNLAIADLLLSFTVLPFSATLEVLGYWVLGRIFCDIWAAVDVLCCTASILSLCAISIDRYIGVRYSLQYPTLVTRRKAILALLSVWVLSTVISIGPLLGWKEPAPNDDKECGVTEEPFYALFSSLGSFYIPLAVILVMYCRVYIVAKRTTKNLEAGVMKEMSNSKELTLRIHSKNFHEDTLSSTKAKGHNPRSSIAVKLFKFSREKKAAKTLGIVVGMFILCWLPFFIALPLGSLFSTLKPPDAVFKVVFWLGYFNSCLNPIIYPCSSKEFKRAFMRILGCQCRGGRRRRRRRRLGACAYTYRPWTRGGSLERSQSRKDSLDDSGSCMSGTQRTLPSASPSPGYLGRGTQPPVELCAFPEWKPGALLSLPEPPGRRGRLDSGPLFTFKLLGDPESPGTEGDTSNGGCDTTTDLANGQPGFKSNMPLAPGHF
T2 sequence (P23944 whole entry): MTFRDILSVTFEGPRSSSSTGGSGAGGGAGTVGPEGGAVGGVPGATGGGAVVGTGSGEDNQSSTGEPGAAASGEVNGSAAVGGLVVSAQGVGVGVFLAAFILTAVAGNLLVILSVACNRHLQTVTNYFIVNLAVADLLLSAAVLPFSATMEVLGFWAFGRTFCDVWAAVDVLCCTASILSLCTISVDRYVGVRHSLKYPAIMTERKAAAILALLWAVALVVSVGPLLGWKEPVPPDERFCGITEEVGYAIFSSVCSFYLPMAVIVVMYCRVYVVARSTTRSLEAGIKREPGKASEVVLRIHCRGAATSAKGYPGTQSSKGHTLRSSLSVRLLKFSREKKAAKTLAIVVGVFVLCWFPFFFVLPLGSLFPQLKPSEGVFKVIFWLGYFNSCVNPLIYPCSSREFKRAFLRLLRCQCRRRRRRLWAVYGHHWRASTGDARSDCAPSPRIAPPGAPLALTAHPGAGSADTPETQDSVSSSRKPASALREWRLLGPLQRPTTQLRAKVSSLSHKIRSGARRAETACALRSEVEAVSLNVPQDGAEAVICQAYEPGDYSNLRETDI
T2 sequence (P43140 whole entry): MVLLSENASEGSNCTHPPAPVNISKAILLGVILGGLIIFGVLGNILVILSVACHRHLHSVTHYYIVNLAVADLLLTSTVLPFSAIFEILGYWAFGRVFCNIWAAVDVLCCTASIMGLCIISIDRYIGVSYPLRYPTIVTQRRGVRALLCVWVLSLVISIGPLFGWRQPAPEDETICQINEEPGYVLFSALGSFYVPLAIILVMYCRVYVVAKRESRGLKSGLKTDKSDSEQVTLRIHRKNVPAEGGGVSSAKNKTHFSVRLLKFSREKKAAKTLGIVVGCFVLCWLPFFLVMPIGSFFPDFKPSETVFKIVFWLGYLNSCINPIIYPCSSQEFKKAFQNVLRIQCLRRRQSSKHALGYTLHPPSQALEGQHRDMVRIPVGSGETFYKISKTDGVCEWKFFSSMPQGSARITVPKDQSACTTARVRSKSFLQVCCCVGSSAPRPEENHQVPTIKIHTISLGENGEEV
Procedure, shortened: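 Male Sprague-Dawley rat (150-200 g) cerebral cortex membranes, washed in 50 mM Tris-HCl/0.5 mM EDTA pH 7.4. 250 µg membrane protein incubated with 0.5 nM [3H]prazosin for 30 min at 25 °C in a 0.5 mL volume. Nonspecific binding defined by 10 µM phentolamine. IC50 estimated graphically; Ki calculated by Cheng-Prusoff.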

[3] = organism: Cavia porcellus; assay: In vitro reversal of inhibitory effect of UK - 14304 on the contractile response of guinea pig ileum to field stimulation.; type: functional, organism-based; conditions: read-out: pA2 (converted)
Procedure, shortened: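 Ileum from female Dunkin-Hartley guinea pigs (250-300 g) held in Tyrode solution at 37 °C, gassed with O2, under 1 g tension. Field stimulation at 0.1 Hz (1-ms pulses, supramaximal voltage), with isometric contractions recorded. Cumulative UK-14304 curves were run, the second taken as control. Antagonist was then applied for 40 min before repeat agonist curves.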

[4] = molecular target: T3, Adrenergic receptor alpha-2 (Rattus norvegicus) (UniProt P22086+P19328+P22909)
[5] = molecular target: T3, Adrenergic receptor alpha-2 (Rattus norvegicus); remark: listed apart in the source

Q: What does the source list for `CCCCS(=O)(=O)N1CCC[C@@H]2CN3CCc4ccccc4[C@@H]3C[C@@H]21`?
A: Log Ki [1]: -8.9; Log Ki [2]: -5.64; Kb [3]: 1.26 nM; ID50 [4]: 0.036 mg/kg; ID50 [5]: 0.9 mg/kg

Q: What does the source list for `CS(=O)(=O)N1CCC[C@@H]2CN3CCc4cc5c(cc4[C@@H]3C[C@@H]21)OCO5`?
A: Log Ki [1]: -9.18; Log Ki [2]: -5.14; Kb [3]: 1 nM; ID50 [4]: 0.06 mg/kg; ID50 [5]: 0.76 mg/kg
